Published values collected from several papers.
Lines come from different studies, so protocols differ.
Target: MAP kinase-interacting serine/threonine-protein kinase 1 (MKNK1, Homo sapiens, UniProt Q9BUB5)

| SMILES | effect on | mode | technique | concentration | measurement | value |
| --- | --- | --- | --- | --- | --- | --- |
| CC(C)(C)C(=O)c1sc(NC2CCCCC2)nc1N | enzyme activity | inhibitor |  | 10 µM | remaining activity | 105% |
| CNCc1ccccc1-c1csc([C@H](C)Nc2nc(C)nc3cc(OC)c(OC)cc23)c1 | cell-free assay |  | competition with immobilised ligand | 1 µM | remaining binding | 91% |
| CC(C)(C)c1nc2c(s1)c1nc(N)ncc1c1ccc(NS(=O)(=O)c3c(F)cccc3F)c(F)c12 | enzyme activity | inhibitor | radiometric | 1 µM | remaining activity | 117% |
| CC(C)(O)[C@H]1CC[C@H](Nc2ccc3ncc(-c4cccc(C(F)(F)F)c4)n3n2)CC1 | enzyme activity | inhibitor |  | 1 µM | remaining activity | 73.7% |
| Cc1sc(C(=O)NC2COC2)cc1-n1cc(NC(=O)Nc2c(F)cccc2Cl)cn1 | enzyme activity | inhibitor |  | 10 µM | remaining activity | 94.2% |
| O=C(Nc1ccc(Oc2ccc(F)cc2)cc1)N1CCc2ncccc2[C@H]1c1ccc(F)cc1 | cell-free assay |  | competition with immobilised ligand | 1 µM | remaining binding | 95% |
| O=C(CSc1nc2nccnc2c(=O)n1CCc1ccccc1)Nc1nccs1 | enzyme activity | inhibitor |  | 10 µM | inhibition | 1% |
| CNC(=O)c1cc(Oc2ccc(NC(=O)Nc3ccc(Cl)c(C(F)(F)F)c3)cc2)ccn1 | cell-free assay |  |  | 0.5 µM | remaining signal | 75.1% |
| O=C(O)[C@H]1[C@H](Cn2nnc3ccccc3c2=O)CC[C@@H]1C(=O)c1ccc(OCCC2CCOCC2)cc1 | cell-free assay |  | competition with immobilised ligand | 1 µM | remaining binding | 96% |
| COc1cc(Nc2cnc(C#N)c(O[C@H](C)CN(C)C)n2)ncc1-c1cnn(C)c1 | enzyme activity | inhibitor | radiometric | 1 µM | remaining activity | 94% |
| FC(F)c1nc2ccccc2n1-c1nc(N2CCOCC2)nc(N2CCOCC2)n1 | enzyme activity | inhibitor |  | 10 µM | remaining activity | 96% |
| Nc1ncnc2n[nH]c(Nc3ccc(F)cc3)c12 | cell-free assay |  |  | 0.5 µM | remaining signal | 75.2% |
| COc1cc(/C=C/C(=O)CC(=O)/C=C/c2ccc(O)c(OC)c2)ccc1O | enzyme activity | inhibitor |  | 1 µM | activity vs control | 112% |
| FC(F)(F)c1ccc2c(c1)nc(-c1cccnc1)n2C1CC1 | cell-free assay |  | competition with immobilised ligand | 1 µM | remaining binding | 100% |
| O=C1NC(=O)c2cc(Nc3ccc(F)cc3)c(Nc3ccc(F)cc3)cc21 | cell-free assay |  |  | 0.5 µM | remaining signal | 103% |
| FC(F)(F)Oc1cccc(-c2cnc3ccc(-c4ccncc4)nn23)c1 | enzyme activity | inhibitor | radiometric | 1 µM | activity vs control | 75% |
| Cc1nccc(COC(=O)N2C[C@@H]3[C@@H](CNC(=O)c4ccc5[nH]nnc5c4)[C@@H]3C2)n1 | cell-free assay |  | competition with immobilised ligand | 1 µM | remaining binding | 91% |
| COc1cc2ncnc(Nc3ccc(Oc4ccccc4)c(C)c3C)c2cc1OC | enzyme activity | inhibitor |  | 1 µM | inhibition | -6% |
| Cn1nc(C(=O)NCc2ccc(C(=O)O)cc2)cc1-c1ccc2[nH]ccc2c1 | cell-free assay |  | competition with immobilised ligand | 0.1 µM | remaining binding | 100% |
| O=C1Nc2ccc(Cl)cc2C1=Cc1cc(Cl)c(O)c(Cl)c1 | cell-free assay |  |  | 0.5 µM | remaining signal | 103% |
| CCS(=O)(=O)c1cc2cc(C[C@](O)(CC(C)(C)c3ccc(F)cc3C(N)=O)C(F)(F)F)[nH]c2cn1 | cell-free assay |  | competition with immobilised ligand | 1 µM | remaining binding | 97% |
| O=C(Nc1cnn(-c2csc(C(=O)NC3COC3)c2)c1)Nc1c(F)cccc1Cl | enzyme activity | inhibitor |  | 5 µM | remaining activity | 103% |
